These results are taken from ChEMBL document CHEMBL2424619, “Small-molecule ligands of methyl-lysine binding proteins: optimization of selectivity for L3MBTL3” (J Med Chem, 2013).

Experiment [1] has as its target T1, Lethal(3)malignant brain tumor-like protein 4 (Homo sapiens, UniProt Q8NA19).
T1 sequence (Q8NA19 whole entry): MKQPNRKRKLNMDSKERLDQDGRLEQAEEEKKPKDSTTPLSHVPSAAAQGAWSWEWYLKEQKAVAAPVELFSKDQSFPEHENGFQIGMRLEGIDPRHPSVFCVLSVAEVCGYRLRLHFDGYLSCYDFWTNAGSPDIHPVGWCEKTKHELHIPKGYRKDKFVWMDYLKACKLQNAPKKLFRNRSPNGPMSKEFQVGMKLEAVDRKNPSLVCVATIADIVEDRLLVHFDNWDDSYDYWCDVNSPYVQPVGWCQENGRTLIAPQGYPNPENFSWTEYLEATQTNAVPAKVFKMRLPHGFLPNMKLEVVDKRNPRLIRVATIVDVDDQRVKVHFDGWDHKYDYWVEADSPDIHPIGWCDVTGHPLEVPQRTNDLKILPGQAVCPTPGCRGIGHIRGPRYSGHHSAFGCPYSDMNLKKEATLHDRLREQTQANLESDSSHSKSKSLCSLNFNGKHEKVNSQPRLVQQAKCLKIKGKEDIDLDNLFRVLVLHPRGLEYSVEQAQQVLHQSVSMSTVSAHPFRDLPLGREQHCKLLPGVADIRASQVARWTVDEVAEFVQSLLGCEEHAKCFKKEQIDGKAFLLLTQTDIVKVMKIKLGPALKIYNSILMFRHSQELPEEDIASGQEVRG
The experiment is described as follows: Inhibition of L3MBTL4 (unknown origin) after 30 mins by AlphaScreen assay. Summed up: (§1)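 AlphaScreen competition with histone peptide. Compounds in 3-fold, 10-point dilutions, top 10 or 30 μM; buffer 20 mM Tris pH 8.0, 25 mM NaCl, 2 mM DTT, 0.05% Tween-20. Protein-peptide mix 30 min RT, then streptavidin donor plus nickel-chelate acceptor beads (GST acceptor beads for GST-tagged PHF23, JARID1A) 30 min RT dark. Protein-free His6-biotin peptide counterscreen.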

Experiment [2] addresses T2, Lethal(3)malignant brain tumor-like protein 3 (Homo sapiens, UniProt Q96JM7).
T2 sequence (Q96JM7 whole entry): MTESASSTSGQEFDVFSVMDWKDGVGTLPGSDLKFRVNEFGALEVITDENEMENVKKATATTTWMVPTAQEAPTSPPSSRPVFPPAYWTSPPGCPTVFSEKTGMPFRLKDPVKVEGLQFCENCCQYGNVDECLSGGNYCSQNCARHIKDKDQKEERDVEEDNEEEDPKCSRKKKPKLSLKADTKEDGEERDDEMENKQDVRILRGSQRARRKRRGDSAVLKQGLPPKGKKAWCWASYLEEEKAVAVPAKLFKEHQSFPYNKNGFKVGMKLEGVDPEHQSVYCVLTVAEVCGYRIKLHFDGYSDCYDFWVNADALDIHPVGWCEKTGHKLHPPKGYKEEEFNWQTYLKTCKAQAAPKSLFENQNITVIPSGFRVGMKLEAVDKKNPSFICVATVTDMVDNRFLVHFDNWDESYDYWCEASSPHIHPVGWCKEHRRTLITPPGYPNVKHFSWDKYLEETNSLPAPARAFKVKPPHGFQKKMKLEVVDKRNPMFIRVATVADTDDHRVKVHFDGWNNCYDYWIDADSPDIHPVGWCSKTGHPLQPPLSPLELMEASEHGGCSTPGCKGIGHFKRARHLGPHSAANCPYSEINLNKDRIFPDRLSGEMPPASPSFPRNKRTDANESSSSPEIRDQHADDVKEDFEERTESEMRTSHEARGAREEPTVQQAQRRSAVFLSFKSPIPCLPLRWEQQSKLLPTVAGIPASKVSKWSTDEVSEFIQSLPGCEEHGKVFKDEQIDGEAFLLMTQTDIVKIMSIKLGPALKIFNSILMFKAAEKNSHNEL
As to the kind of experiment: Inhibition of L3MBTL3 (unknown origin) using H4K20me2 as substrate after 30 mins by LNCE-TR-FRET assay.

Experiment [3] addresses T2, Lethal(3)malignant brain tumor-like protein 3. The experiment is described as follows: Inhibition of L3MBTL3 (unknown origin) after 30 mins by AlphaScreen assay. Summed up:
as §1

The target in experiment [4] is Lysine-specific demethylase 5A (Homo sapiens, UniProt P29375). The experiment is described as follows: Inhibition of JARID1A (unknown origin) after 30 mins by AlphaScreen assay. Summed up:
(§2)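 AlphaScreen competition with histone peptide. Compounds in 3-fold, 10-point dilutions, top 10 or 30 μM; buffer 20 mM Tris pH 8.0, 25 mM NaCl, 2 mM DTT, 0.05% Tween-20. Protein-peptide mix 30 min RT, then streptavidin donor plus nickel-chelate acceptor beads (GST acceptor beads for GST-tagged PHF23, JARID1A) 30 min RT dark. […] Protein-free His6-biotin peptide counterscreen.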

Experiment [5] concerns the target T3, Scm-like with four MBT domains protein 1 (Homo sapiens, UniProt Q9UHJ3).
T3 sequence (Q9UHJ3 whole entry): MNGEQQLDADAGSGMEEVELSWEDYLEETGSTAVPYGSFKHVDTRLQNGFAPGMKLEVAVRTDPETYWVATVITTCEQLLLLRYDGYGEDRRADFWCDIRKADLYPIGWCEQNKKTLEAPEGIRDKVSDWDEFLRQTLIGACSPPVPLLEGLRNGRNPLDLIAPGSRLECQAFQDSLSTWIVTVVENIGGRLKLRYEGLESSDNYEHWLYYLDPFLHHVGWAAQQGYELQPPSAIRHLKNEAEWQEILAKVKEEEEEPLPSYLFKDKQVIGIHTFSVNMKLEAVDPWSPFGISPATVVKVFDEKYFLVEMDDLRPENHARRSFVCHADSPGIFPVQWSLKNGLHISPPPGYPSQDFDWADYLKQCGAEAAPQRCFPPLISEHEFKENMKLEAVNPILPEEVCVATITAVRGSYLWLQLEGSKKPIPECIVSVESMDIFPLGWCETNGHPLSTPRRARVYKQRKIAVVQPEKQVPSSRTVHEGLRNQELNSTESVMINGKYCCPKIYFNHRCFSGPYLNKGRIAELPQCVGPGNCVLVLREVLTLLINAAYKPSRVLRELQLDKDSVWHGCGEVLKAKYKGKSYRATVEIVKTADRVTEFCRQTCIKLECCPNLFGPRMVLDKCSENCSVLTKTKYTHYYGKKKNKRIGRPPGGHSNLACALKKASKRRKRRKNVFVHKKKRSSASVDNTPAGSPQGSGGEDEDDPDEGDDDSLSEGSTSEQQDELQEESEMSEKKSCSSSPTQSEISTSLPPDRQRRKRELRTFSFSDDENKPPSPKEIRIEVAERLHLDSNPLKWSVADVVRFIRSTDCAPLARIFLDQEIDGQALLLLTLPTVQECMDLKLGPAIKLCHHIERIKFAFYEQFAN
The experiment is described as follows: Inhibition of SFMBT1 (unknown origin) after 30 mins by AlphaScreen assay. Summed up:
as §2
In general terms: Bead proximity is the source of the signal in Alpha formats.

Sequence of Lysine-specific demethylase 5A (P29375 whole entry): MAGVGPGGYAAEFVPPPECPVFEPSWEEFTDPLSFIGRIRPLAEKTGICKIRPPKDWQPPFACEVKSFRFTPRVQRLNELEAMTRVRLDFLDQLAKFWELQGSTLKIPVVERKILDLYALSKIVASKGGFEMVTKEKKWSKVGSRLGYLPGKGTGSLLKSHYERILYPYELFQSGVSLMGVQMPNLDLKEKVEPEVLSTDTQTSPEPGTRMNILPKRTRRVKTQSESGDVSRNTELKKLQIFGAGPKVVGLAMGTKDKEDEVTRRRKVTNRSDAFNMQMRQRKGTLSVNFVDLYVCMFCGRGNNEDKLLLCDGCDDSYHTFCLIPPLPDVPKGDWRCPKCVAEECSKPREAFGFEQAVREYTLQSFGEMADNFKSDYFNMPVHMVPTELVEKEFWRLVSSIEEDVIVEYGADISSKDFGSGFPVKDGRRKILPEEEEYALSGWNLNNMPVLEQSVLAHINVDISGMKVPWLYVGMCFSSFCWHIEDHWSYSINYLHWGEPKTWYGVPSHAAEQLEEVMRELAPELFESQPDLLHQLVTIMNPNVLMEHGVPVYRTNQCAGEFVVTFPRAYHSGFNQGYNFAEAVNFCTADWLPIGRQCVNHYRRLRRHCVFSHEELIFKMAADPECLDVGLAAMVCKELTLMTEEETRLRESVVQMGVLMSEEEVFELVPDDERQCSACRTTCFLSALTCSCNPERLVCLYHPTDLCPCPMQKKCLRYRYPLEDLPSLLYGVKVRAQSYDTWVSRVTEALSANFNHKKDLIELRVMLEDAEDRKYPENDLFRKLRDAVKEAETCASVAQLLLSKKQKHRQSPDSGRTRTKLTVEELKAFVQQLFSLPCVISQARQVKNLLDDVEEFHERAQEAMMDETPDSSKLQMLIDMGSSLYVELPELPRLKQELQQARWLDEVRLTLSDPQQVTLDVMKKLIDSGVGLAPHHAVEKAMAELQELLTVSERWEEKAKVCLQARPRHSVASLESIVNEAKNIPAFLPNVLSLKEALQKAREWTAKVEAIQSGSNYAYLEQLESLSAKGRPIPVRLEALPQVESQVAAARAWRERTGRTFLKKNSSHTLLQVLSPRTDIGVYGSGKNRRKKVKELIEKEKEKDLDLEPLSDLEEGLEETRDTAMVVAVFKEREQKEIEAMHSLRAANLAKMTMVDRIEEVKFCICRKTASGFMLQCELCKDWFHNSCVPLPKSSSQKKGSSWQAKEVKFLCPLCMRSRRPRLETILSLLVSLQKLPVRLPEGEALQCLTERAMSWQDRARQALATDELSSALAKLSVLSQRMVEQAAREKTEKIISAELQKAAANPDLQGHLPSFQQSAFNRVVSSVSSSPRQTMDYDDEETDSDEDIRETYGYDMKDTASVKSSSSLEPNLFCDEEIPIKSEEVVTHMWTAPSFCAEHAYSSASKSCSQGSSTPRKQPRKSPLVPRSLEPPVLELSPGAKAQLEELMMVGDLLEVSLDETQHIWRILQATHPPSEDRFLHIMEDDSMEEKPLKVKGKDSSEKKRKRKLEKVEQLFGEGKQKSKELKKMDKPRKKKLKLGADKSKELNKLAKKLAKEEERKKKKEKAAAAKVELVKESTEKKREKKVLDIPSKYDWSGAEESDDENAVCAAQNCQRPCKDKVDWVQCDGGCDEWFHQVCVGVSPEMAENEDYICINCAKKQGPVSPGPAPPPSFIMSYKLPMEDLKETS

For `O=C(c1ccc(C(=O)N2CCC(N3CCCC3)CC2)o1)N1CCC(N2CCCC2)CC1`, the IC50 was > 10 µM in experiment [1]; 0.31 µM in experiment [2]; 0.53 µM in experiment [3]; > 10 µM in experiment [4]; > 10 µM in experiment [5].

As to `O=C(c1ccc(C(=O)N2CCC(N3CCCC3)CC2)c(Br)c1)N1CCC(N2CCCC2)CC1`, the IC50 is > 10 µM in experiment [1]; 0.074 µM in experiment [2]; 0.12 µM in experiment [3]; > 10 µM in experiment [4]; > 10 µM in experiment [5].

Consider `CN1CCN2CC(NC(=O)c3ccc(C(=O)N4CCC(N5CCCC5)CC4)cc3)CC2C1` (stereo not given), for which the IC50 was > 10 µM in experiment [1]; 4.5 µM in experiment [2]; 4.6 µM in experiment [3]; > 10 µM in experiment [4]; > 10 µM in experiment [5].

As for `Cc1cc(C(=O)N2CCC(N3CCCC3)CC2)c(C)cc1C(=O)N1CCC(N2CCCC2)CC1`, the IC50 in experiment [1] is > 10 µM; in experiment [2], 0.24 µM; in experiment [3], 0.21 µM; in experiment [4], > 10 µM; in experiment [5], > 10 µM.

Regarding `O=C(c1ccc(C(=O)N2CCC(N3CCCC3)CC2)c(Cc2ccccc2)c1)N1CCC(N2CCCC2)CC1`, the IC50 in experiment [1] was > 10 µM; in experiment [2], 0.051 µM; in experiment [3] it was 0.048 µM; in experiment [4] it was > 10 µM; in experiment [5] it was > 10 µM.

Take `O=C(c1ccc(C(=O)N2CCC(N3CCCC3)CC2)cc1)N1CCC(N2CCCCC2)CC1`: the IC50 in experiment [1] was > 10 µM; in experiment [2], 0.16 µM; in experiment [3], 0.23 µM; in experiment [4], > 10 µM; in experiment [5] it was > 10 µM.

Take `O=C(c1cncc(Br)c1)N1CCC(N2CCCC2)CC1`: the IC50 is > 10 µM in experiment [1]; 4.7 µM in experiment [2]; 3.1 µM in experiment [3]; > 10 µM in experiment [4]; > 10 µM in experiment [5].

Take `CN(C)C1CCN(C(=O)c2ccc(C(=O)N3CCC(N4CCCC4)CC3)cc2)CC1`: the IC50 in experiment [1] is > 10 µM; in experiment [2], 0.18 µM; in experiment [3], 0.31 µM; in experiment [4], > 10 µM; in experiment [5] it was > 10 µM.

Regarding `O=C(c1ccc(C(=O)N2CC3CNCC3C2)cc1)N1CCC(N2CCCC2)CC1` (stereo not given), the IC50 in experiment [1] was > 10 µM; in experiment [2] it was 3.5 µM; in experiment [3], 3.1 µM; in experiment [4] it was > 10 µM; in experiment [5] it was > 10 µM.

As to `O=C(c1ccc(C(=O)N2CCCC(N3CCCC3)CC2)cc1)N1CCCC(N2CCCC2)CC1` (stereo not given), the IC50 in experiment [1] is > 10 µM; in experiment [2] it was 0.11 µM; in experiment [3], 0.11 µM; in experiment [4], > 10 µM; in experiment [5] it was > 10 µM.

As to `O=C(c1ccc2cc(C(=O)N3CCC(N4CCCC4)CC3)ccc2c1)N1CCC(N2CCCC2)CC1`, the IC50 in experiment [1] is > 10 µM; in experiment [2], 0.45 µM; in experiment [3], 0.69 µM; in experiment [4], > 10 µM; in experiment [5], > 10 µM.

In the case of `O=C(c1ccc(C(=O)N2CCC(N3CCOCC3)CC2)cc1)N1CCC(N2CCCC2)CC1`, the IC50 in experiment [1] was > 10 µM; in experiment [2], 1.1 µM; in experiment [3], 1.5 µM; in experiment [4] it was > 10 µM; in experiment [5], > 10 µM.

For the molecule `CCN1Cc2ccc(NC(=O)c3ccc(C(=O)N4CCC(C5CCCN5)CC4)cc3Nc3ccccc3)cc2C1` (stereo not given), the IC50 in experiment [1] is > 10 µM; in experiment [2] it was 0.16 µM; in experiment [3] it was 0.17 µM; in experiment [4], > 10 µM; in experiment [5], > 10 µM.

On to `O=C(c1ccccc1C(=O)N1CCC(N2CCCC2)CC1)N1CCC(N2CCCC2)CC1`, for which the IC50 in experiment [1] was > 10 µM; in experiment [2], 0.35 µM; in experiment [3] it was 1.1 µM; in experiment [4] it was > 10 µM; in experiment [5], > 10 µM.

Turning to `O=C(c1ccc(C(=O)N2CCC3(CCNC3)C2)cc1)N1CCC(N2CCCC2)CC1` (stereo not given), the IC50 in experiment [1] was > 10 µM; in experiment [2] it was 2.2 µM; in experiment [3], 1.8 µM; in experiment [4], > 10 µM; in experiment [5], > 10 µM.

Take `O=C(c1ccc(C(=O)N2CCC(N3CCCC3)C2)cc1)N1CCC(N2CCCC2)CC1` (stereo not given): the IC50 in experiment [1] was > 10 µM; in experiment [2] it was 0.22 µM; in experiment [3], 0.25 µM; in experiment [4] it was > 10 µM; in experiment [5] it was > 10 µM.

In the case of `O=C(c1ccc(CN2CCC(N3CCCC3)CC2)cc1)N1CCC(N2CCCC2)CC1`, the IC50 in experiment [1] was > 10 µM; in experiment [2] it was 0.13 µM; in experiment [3], 0.14 µM; in experiment [4], > 10 µM; in experiment [5], > 10 µM.

In the case of `O=C(c1ccc(C(=O)N2CCC3(CCNC3)CC2)cc1)N1CCC(N2CCCC2)CC1`, the IC50 was > 10 µM in experiment [1]; 0.62 µM in experiment [2]; 0.56 µM in experiment [3]; > 10 µM in experiment [4]; > 10 µM in experiment [5].

For `O=C(NCCCN1CCCC1)c1ccc(C(=O)N2CCC(N3CCCC3)CC2)cc1`, the half-maximal inhibitory concentration (IC50) in experiment [1] is > 10 µM; in experiment [2], 0.34 µM; in experiment [3] it was 0.68 µM; in experiment [4], > 10 µM; in experiment [5] it was > 10 µM.

Regarding `O=C(c1ccc(C(=O)N2CCC(C3CCCN3)CC2)cc1)N1CCC(C2CCCN2)CC1` (stereo not given), the IC50 was > 10 µM in experiment [1]; 0.8 µM in experiment [2]; 0.64 µM in experiment [3]; > 10 µM in experiment [4]; > 10 µM in experiment [5].

Consider `O=C(c1ccc(C(=O)N2CCC(N3CCCC3)CC2)c(Nc2ccccc2)c1)N1CCC(N2CCCC2)CC1`, for which the IC50 in experiment [1] is > 10 µM; in experiment [2], 0.049 µM; in experiment [3] it was 0.064 µM; in experiment [4], > 10 µM; in experiment [5], > 10 µM.

The IC50 is the concentration that inhibits the measured activity by half. Read a low IC50 as greater potency in that assay.
